Experimental data reported in ChEMBL document CHEMBL4007450, “Development of 1,2,4-Oxadiazoles as Potent and Selective Inhibitors of the Human Deacetylase Sirtuin 2: Structure-Activity Relationship, X-ray Crystal Structure, and Anticancer Activity” (J Med Chem, 2017).
Activity calls are given as the source filed them. The rule behind the calls is not given here.

Experiments:
U-937 [1] = assay: Cell cycle arrest in human U937 cells assessed as accumulation at S phase at 25 uM after 48 hrs by propidium iodide staining-based FACS analysis; format: functional
NB-4 [2] = assay: Induction of apoptosis in human NB4 cells assessed as pre-G1 accumulation at 25 uM after 48 hrs by propidium iodide staining-based FACS analysis; format: functional
How it was run: (§1)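 Leukemia cells (U937, NB4, HL-60, K562) were grown in RPMI-1640 with 10% FBS, 2 mM L-glutamine and antibiotics, then treated for 48 h at 5, 10, 25 and 50 μM. 2.5×10^5 cells were stained 30 min in the dark in hypotonic PI buffer (0.1% Triton X-100, 0.1% citrate, 50 µg/mL PI, RNase A). Apoptosis was scored as pre-G1 content by flow cytometry. Duplicates, mean ± SD.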

K562 = assay: Induction of apoptosis in human K562 cells assessed as pre-G1 accumulation at 25 uM after 48 hrs by propidium iodide staining-based FACS analysis; format: functional; how it was run: as §1
MDA-MB-231 [3] = assay: Induction of apoptosis in human MDA-MB-231 cells assessed as pre-G1 accumulation at 25 uM after 48 hrs by propidium iodide staining-based FACS analysis; format: functional
How it was run: (§2)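 MDA-MB-231 breast cancer cells were grown in DMEM with 10% FBS, 2 mM L-glutamine and antibiotics, then exposed for 48 h at 5, 10, 25 or 50 μM. 2.5×10^5 cells were stained in hypotonic buffer with 50 µg/mL PI, 0.1% Triton X-100, 0.1% citrate and RNase A for 30 min in the dark. Pre-G1 fraction was measured by flow cytometry. Biological duplicates, mean ± SD.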

OCI-AML-3 = assay: Antiproliferative activity against human OCI-AML3 cells harboring NPM1c+, DNMT3A R882C mutant assessed as cell growth inhibition after 48 hrs by WST1 assay; format: functional, cell-based; conditions: OCI-AML-3, 48 h
How it was run: (§3)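 WST-1 proliferation assay. Cells plated in triplicate at 5×10^3 cells/well and exposed to increasing compound concentrations for 48 h at 37 °C, 5% CO2. WST-1 reagent was then added for 1 h. IC50 was obtained by nonlinear regression of each cell line's dose-response curve.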

[4] = Antiproliferative activity against human IMS-M2 cells harboring NPM1c+ assessed as cell growth inhibition after 48 hrs by WST1 assay; format: functional, cell-based; conditions: IMS-M2, 48 h; how it was run: as §3
OCI-AML2 = assay: Antiproliferative activity against human OCI-AML2 cells harboring DNMT3A R635W mutant assessed as cell growth inhibition after 48 hrs by WST1 assay; format: functional, cell-based; conditions: OCI-AML2, 48 h; how it was run: as §3
MV4-11 = assay: Antiproliferative activity against human MV4-11 cells harboring FLT3-ITD [t(4;11)(q21;q23)], MLL/MLLT2(AF4) mutant assessed as cell growth inhibition after 48 hrs by WST1 assay; format: functional, cell-based; conditions: MV4-11, 48 h; how it was run: as §3
Kasumi 1 = assay: Antiproliferative activity against human Kasumi-1 cells harboring AML1-ETO [t(8:21)] mutant assessed as cell growth inhibition after 48 hrs by WST1 assay; format: functional, cell-based; conditions: Kasumi 1, 48 h; how it was run: as §3
U-937 [5] = assay: Antiproliferative activity against human U937 cells harboring p53+/- assessed as cell growth inhibition after 48 hrs by WST1 assay; format: functional, cell-based; conditions: U-937, 48 h; how it was run: as §3
NB-4 [6] = assay: Antiproliferative activity against human NB4 cells harboring PML-RARalpha [t(15;17)(q22;q12)] mutant assessed as cell growth inhibition after 48 hrs by WST1 assay; format: functional, cell-based; conditions: NB-4, 48 h; how it was run: as §3
HL-60 [7] = assay: Antiproliferative activity against human p53 deficient HL60 cells assessed as cell growth inhibition after 48 hrs by WST1 assay; format: functional, cell-based; conditions: HL-60, 48 h; how it was run: as §3
KARPAS-299 = assay: Antiproliferative activity against human KARPAS299 cells harboring NPM1/ALK, [t(2;5)(p23;q35)] mutant assessed as cell growth inhibition after 48 hrs by WST1 assay; format: functional, cell-based; conditions: KARPAS-299, 48 h; how it was run: as §3
[8] = molecular target: T1, NAD-dependent protein deacetylase sirtuin-2 (Homo sapiens, UniProt Q8IXJ6)
T1 sequence (Q8IXJ6 whole entry): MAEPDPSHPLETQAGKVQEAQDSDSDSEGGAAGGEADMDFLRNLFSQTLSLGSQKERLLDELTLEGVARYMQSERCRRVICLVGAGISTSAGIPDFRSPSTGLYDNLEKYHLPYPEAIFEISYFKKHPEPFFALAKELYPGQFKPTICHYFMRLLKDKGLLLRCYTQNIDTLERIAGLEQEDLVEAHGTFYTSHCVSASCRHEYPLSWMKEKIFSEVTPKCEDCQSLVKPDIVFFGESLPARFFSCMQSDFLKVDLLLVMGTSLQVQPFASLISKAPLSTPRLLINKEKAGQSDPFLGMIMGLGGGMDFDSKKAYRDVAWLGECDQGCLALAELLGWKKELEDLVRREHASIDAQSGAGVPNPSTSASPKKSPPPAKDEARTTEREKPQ

[9] = molecular target: T2, NAD-dependent protein deacetylase sirtuin-3, mitochondrial (Homo sapiens) (UniProt Q9NTG7); assay: Inhibition of human SIRT3 (114 to 380 residues) activity expressed in Escherichia coli using AceCS2 peptide as substrate up to 100 uM after 45 mins in presence of NAD+ by pNCA/GDH-based microplate spectrophotometric analysis
T2 sequence (whole entry): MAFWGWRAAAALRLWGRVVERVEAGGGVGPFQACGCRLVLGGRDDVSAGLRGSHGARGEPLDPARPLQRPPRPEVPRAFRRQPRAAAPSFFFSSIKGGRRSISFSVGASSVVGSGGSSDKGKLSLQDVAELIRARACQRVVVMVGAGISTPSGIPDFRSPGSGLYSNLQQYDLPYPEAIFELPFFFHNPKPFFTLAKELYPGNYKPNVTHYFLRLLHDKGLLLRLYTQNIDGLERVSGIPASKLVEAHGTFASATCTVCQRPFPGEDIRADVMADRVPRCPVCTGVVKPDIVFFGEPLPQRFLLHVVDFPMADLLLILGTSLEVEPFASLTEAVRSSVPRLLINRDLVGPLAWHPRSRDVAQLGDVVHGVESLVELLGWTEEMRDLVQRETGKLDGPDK
How it was run: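 Same pNCA/GDH-coupled 340 nm NADPH read-out as the Sirt2 assay, using 20 mM Na-phosphate pH 7.8 with 3% DMSO at 20 °C for 45 min. Sirt3 (114-380) was used at 5 µM with AceCS2 peptide TRSGacKVMR as substrate. Inhibitors were tested up to 100 µM.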

[10] = molecular target: T3, NAD-dependent protein deacetylase sirtuin-1 (Homo sapiens) (UniProt Q96EB6); assay: Inhibition of human full length SIRT1 activity expressed in Escherichia coli using p53 peptide as substrate up to 100 uM after 45 mins in presence of NAD+ by pNCA/GDH-based microplate spectrophotometric analysis
T3 sequence (whole entry): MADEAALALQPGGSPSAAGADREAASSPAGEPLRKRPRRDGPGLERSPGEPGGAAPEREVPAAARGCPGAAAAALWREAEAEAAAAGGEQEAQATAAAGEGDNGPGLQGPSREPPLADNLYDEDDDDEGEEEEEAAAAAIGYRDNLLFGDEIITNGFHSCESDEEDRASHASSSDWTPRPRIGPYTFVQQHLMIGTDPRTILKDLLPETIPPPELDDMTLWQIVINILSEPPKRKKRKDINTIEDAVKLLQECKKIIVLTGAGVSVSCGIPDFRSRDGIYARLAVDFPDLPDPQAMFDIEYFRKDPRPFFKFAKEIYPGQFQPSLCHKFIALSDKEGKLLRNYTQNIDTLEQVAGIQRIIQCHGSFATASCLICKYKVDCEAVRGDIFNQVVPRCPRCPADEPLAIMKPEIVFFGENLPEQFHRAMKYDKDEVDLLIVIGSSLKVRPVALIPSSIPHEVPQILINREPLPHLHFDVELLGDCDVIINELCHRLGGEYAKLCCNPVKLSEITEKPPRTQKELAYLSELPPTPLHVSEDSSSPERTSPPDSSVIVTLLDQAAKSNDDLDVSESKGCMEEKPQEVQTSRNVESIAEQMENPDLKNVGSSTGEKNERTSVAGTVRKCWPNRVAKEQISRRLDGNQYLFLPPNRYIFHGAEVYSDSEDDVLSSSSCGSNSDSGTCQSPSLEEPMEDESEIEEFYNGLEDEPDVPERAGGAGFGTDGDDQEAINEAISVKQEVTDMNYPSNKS
How it was run: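 Full-length Sirt1 at 2 µM with p53 peptide RHKacKLMFK as substrate. Activity was measured in the same coupled pNCA/GDH mix as for Sirt2 (α-ketoglutarate, NADPH, Na-phosphate pH 7.8, 3% DMSO), following NADPH oxidation at 340 nm at 20 °C for 45 min. Compounds were tested up to 100 µM.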

[11] = molecular target: NAD-dependent protein deacylase sirtuin-5, mitochondrial (Homo sapiens) (UniProt Q9NXA8); assay: Inhibition of human SIRT5 (34 to 302 residues) deacetylase activity expressed in Escherichia coli using Prx1 peptide as substrate up to 100 uM after 45 mins in presence of NAD+ by pNCA/GDH-based microplate spectrophotometric analysis
Sequence of NAD-dependent protein deacylase sirtuin-5, mitochondrial (Homo sapiens) (Q9NXA8 37-310 limits assumed): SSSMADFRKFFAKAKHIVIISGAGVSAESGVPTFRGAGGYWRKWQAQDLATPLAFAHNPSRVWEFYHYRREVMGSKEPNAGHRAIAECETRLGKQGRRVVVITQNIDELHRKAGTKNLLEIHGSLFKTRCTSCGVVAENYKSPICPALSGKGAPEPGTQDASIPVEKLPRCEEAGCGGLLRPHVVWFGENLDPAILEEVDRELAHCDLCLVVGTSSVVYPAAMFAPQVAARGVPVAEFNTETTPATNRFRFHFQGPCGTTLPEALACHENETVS

U-937 [12] = assay: Effect on cell cycle arrest in human U937 cells at 25 uM after 48 hrs by propidium iodide staining-based FACS analysis; format: functional
NB-4 [13] = assay: Induction of apoptosis in human NB4 cells assessed as pre-G1 accumulation at 10 uM after 48 hrs by propidium iodide staining-based FACS analysis; format: functional, cell-based; how it was run: as §1
U-937 [14] = assay: Induction of apoptosis in human U937 cells assessed as pre-G1 accumulation at 50 uM after 48 hrs by propidium iodide staining-based FACS analysis; format: functional; how it was run: as §1
[15] = molecular target: NAD-dependent protein deacylase sirtuin-5, mitochondrial (Homo sapiens) (UniProt Q9NXA8); assay: Inhibition of human SIRT5 (34 to 302 residues) desuccinylase activity expressed in Escherichia coli using peptide as substrate up to 100 uM after 45 mins in presence of NAD+ by pNCA/GDH-based microplate spectrophotometric analysis
U-937 [16] = assay: Induction of apoptosis in human U937 cells assessed as pre-G1 accumulation at 25 uM after 48 hrs by propidium iodide staining-based FACS analysis; format: functional; how it was run: as §1
NB-4 [17] = assay: Induction of apoptosis in human NB4 cells assessed as pre-G1 accumulation at 50 uM after 48 hrs by propidium iodide staining-based FACS analysis; format: functional; how it was run: as §1
MDA-MB-231 [18] = assay: Induction of apoptosis in human MDA-MB-231 cells assessed as pre-G1 accumulation at 50 uM after 48 hrs by propidium iodide staining-based FACS analysis; format: functional; how it was run: as §2
[19] = molecular target: NAD-dependent protein deacylase sirtuin-5, mitochondrial (Homo sapiens) (UniProt Q9NXA8); assay: Inhibition of human SIRT5 (34 to 302 residues) desuccinylase activity expressed in Escherichia coli using CPS1 peptide as substrate at 100 uM after 45 mins in presence of NAD+ by pNCA/GDH-based microplate spectrophotometric analysis
[20] = molecular target: NAD-dependent protein deacylase sirtuin-5, mitochondrial (Homo sapiens) (UniProt Q9NXA8); assay: Inhibition of human SIRT5 (34 to 302 residues) deacetylase activity expressed in Escherichia coli using Prx1 peptide as substrate at 100 uM after 45 mins in presence of NAD+ by pNCA/GDH-based microplate spectrophotometric analysis
HL-60 [21] = assay: Induction of apoptosis in human HL60 cells assessed as pre-G1 accumulation at 50 uM after 48 hrs by propidium iodide staining-based FACS analysis; format: functional; how it was run: as §1
[22] = molecular target: T3, NAD-dependent protein deacetylase sirtuin-1 (Homo sapiens); conditions: 100 uM
[23] = molecular target: T4, NAD-dependent protein deacetylase sirtuin-2 (Homo sapiens) (UniProt Q8IXJ6); conditions: 5 to 25 uM
T4 sequence (whole entry): T1 sequence (Q8IXJ6 whole entry)

[24] = molecular target: T4, NAD-dependent protein deacetylase sirtuin-2 (Homo sapiens); conditions: 5 to 25 uM; remark: listed apart in the source

IC50 (OCI-AML-3)	IC50 (OCI-AML2)	IC50 (MV4-11)	IC50 (U-937 [5])	IC50 (HL-60 [7])	IC50 (KARPAS-299)	IC50 [8]	Structure (SMILES)	IC50 [4]	IC50 (Kasumi 1)	IC50 (NB-4 [6])	also measured
62 µM	37 µM	16 µM	25 µM	30 µM	36 µM	10.4 µM	COc1ccc(-c2noc(CCCBr)n2)cc1	18.4 µM	10.3 µM	12 µM	Activity (U-937 [1]): Active; Activity (NB-4 [2]): >80%; Activity (K562): >80%; Activity (MDA-MB-231 [3]): >80%
66 µM	85 µM	38 µM	> 100 µM	100 µM	25 µM	–	BrCCCc1nc(-c2ccc(Br)cc2)no1	100 µM	56 µM	49 µM	inhibition [9]: inactive; inhibition [10]: inactive; inhibition [11]: inactive; Activity (U-937 [12]): inactive; Activity (NB-4 [13]): Active; Activity (U-937 [14]): >80%; inhibition [15]: inactive
–	–	–	–	–	–	19.8 µM	Fc1ccc(-c2noc(CCCBr)n2)cc1	–	–	–	Activity (U-937 [16]): 11.1 - 37.1%; Activity (NB-4 [17]): 30 - 40%; Activity (MDA-MB-231 [18]): 30 - 40%
–	–	–	–	–	–	–	N#C/C(=C\c1ccc(-c2cc(Cl)ccc2Cl)o1)C(=O)Nc1cccc2ncccc12	–	–	–	inhibition [19]: Active; inhibition [20]: Active; Activity (HL-60 [21]): 6%; inhibition [22]: Active; inhibition [23]: inactive; inhibition [24]: inactive
